Laboratory results reported in ChEMBL document CHEMBL4385606, “3,5,7-Substituted Pyrazolo[4,3- d]pyrimidine Inhibitors of Cyclin-Dependent Kinases and Their Evaluation in Lymphoma Models” (J Med Chem, 2019).
Active and inactive are the calls of the source. No cut-off for these calls is given here.

Columns and labels:
[1] = molecular target: Cyclin-dependent kinase 4/cyclin D1 (Homo sapiens, UniProt P11802); test: Inhibition of recombinant human N-terminal GST-fused CDK4 (S4 to E303 residues)/cyclin D1 (Q4 to I295 residues) expressed in baculovirus infected Sf9 insect cells using RPPTLSPIPHIPR as substrate measured in presence of [gamma-33P]ATP
Sequence of Cyclin-dependent kinase 4/cyclin D1 (P11802 whole entry, the tested form may be a part): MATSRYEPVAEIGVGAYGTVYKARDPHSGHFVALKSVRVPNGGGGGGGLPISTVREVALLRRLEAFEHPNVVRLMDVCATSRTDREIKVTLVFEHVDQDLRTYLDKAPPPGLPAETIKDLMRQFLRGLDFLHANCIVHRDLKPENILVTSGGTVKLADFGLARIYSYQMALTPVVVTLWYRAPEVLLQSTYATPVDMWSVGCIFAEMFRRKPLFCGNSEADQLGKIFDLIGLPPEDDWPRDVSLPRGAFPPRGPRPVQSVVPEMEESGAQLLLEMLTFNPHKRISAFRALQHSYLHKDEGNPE
Sequence of Cyclin-dependent kinase 4/cyclin D1 (P24385 whole entry, further chain, the tested form may be a part): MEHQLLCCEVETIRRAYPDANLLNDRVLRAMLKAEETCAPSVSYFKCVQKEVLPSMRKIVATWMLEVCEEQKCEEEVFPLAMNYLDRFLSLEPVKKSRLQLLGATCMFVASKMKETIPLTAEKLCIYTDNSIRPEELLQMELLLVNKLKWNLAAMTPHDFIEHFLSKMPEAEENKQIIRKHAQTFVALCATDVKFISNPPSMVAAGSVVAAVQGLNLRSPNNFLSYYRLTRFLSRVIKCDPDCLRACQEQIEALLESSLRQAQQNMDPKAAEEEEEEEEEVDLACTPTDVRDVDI
Procedure, shortened: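 CDK/cyclin complexes tested in triplicate at minimum; IC50 values reported from those replicate determinations.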

[2] = Antiproliferative activity against human Mino cells measured after 72 hrs by calcein AM dye-based fluorescence assay; assay type: functional
Procedure, shortened: (§1)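 Cells exposed in triplicate to six concentrations for 72 h; calcein AM added for 1 h, live-cell fluorescence read at 485/538 nm (ex/em). GI50 taken from dose-response curves.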

Homo sapiens [3] = species on record: Homo sapiens; test: Induction of apoptosis in human UPF1H cells assessed as induction of PARP1 cleavage at 12.5 to 100 nM after 24 hrs by immunoblot analysis; assay type: functional, cell-based
Procedure, shortened: (§2)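 Lymphoma cell lines were cultured as the providers instruct and exposed to compound at several doses or for several times. Lysates were run on SDS-PAGE and blotted to nitrocellulose. Blots were blocked, incubated overnight with primary antibodies diluted in PBS with 5% milk and 0.1% Tween 20, then with peroxidase-conjugated secondaries, and detected by chemiluminescence on a CCD camera.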

Mus musculus [4] = test: Ex vivo antitumor activity against human Mino cells xenografted NSG mouse decrease in phosphorylation of Rb at 780 residue at 5 to 10 mg/kg, iv measured after 24 hrs by immunoblotting analysis; assay type: functional, organism-based
Procedure, shortened: (§3)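 Female NSG mice, 8-12 weeks old, implanted s.c. with lymphoma cells. Once tumors were palpable, mice received a single tail-vein i.v. dose (5 or 10 mg/kg) of compound dissolved in PBS. Mice were euthanized 24 h later. Tumors were excised, filtered through 45 µm nylon mesh and lysed, then proteins were analysed by immunoblotting.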

HCT-116 = test: Antiproliferative activity against human HCT116 cells assessed as growth inhibition measured after 72 hrs by calcein AM dye-based fluorescence assay; assay type: functional, cell-based; details: HCT-116, 72 h; procedure, shortened: as §1
Homo sapiens [5] = test: Antitumor activity against human HBL2 cells xenografted in NSG mouse assessed as inhibition of tumor growth at 10 mg/kg, iv administered daily measured every day during compound dosing by caliper method
[6] = tested on: Panel NCI-60 (60 carcinoma cell lines); test: Antiproliferative activity against human NCI60 cells after 48 hrs by sulforhodamine B assay; assay type: functional
OCI-Ly7 = test: Antiproliferative activity against human OCI-LY7 cells assessed as growth inhibition measured after 72 hrs by calcein AM dye-based fluorescence assay; assay type: functional, cell-based; details: OCI-Ly7, 72 h; procedure, shortened: as §1
Homo sapiens [7] = species on record: Homo sapiens; test: Induction of apoptosis in human Mino cells assessed as caspase 3 activation at 12.5 nM after 2 to 24 hrs by immunoblotting analysis; assay type: functional, cell-based; procedure, shortened: as §2
JeKo-1 = test: Antiproliferative activity against human JeKo1 cells assessed as growth inhibition measured after 72 hrs by calcein AM dye-based fluorescence assay; assay type: functional, cell-based; details: JeKo-1, 72 h; procedure, shortened: as §1
U2932 = test: Antiproliferative activity against human U2932 cells assessed as growth inhibition measured after 72 hrs by calcein AM dye-based fluorescence assay; assay type: functional, cell-based; details: U2932, 72 h; procedure, shortened: as §1
Homo sapiens [8] = species on record: Homo sapiens; test: Induction of apoptosis in human Mino cells assessed as reduction in MCL1 expression at 12.5 nM after 2 to 24 hrs by immunoblotting analysis; assay type: functional, cell-based; procedure, shortened: as §2
Mus musculus [9] = test: Ex vivo antitumor activity against human UPF1H cells xenografted NSG mouse assessed as cleavage of PARP1 at 5 to 10 mg/kg, iv measured after 24 hrs by immunoblotting analysis; assay type: functional, organism-based; procedure, shortened: as §3
[10] = molecular target: T1, Serine/threonine-protein kinase Chk2 (Homo sapiens, UniProt O96017); test: Inhibition of CHK2 (unknown origin) assessed as residual activity at 1 uM relative to control
T1 sequence (O96017 whole entry): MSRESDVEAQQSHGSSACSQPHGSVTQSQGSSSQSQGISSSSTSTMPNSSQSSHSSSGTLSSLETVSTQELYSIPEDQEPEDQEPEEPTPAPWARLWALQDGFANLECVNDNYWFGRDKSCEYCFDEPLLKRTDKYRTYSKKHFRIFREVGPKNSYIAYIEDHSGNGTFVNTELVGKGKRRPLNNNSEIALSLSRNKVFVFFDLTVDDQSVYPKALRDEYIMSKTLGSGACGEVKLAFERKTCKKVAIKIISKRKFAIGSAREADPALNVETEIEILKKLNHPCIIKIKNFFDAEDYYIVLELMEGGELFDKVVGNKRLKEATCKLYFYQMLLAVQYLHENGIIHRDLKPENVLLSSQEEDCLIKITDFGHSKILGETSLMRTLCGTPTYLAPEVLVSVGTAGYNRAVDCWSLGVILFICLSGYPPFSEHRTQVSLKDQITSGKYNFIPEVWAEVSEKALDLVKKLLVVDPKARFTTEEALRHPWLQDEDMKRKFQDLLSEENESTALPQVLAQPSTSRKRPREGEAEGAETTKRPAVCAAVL
Procedure, shortened: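 Single-concentration screen at 1 µM across a panel of 50 protein kinases sampling the human kinome; read-out is residual kinase activity (%).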

Mus musculus [11] = test: Ex vivo antitumor activity against Maver1 xenografted NSG mouse assessed as increase in cleaved caspase9 expression at 10 mg/kg, iv measured after 24 hrs by immunoblotting analysis; assay type: functional, organism-based
Procedure, shortened: (§4)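 NSG mice bearing palpable s.c. tumors received a single i.v. dose (5 or 10 mg/kg) and were euthanized after 24 h. Excised tumors were filtered through 45 µm nylon mesh, lysed and run on SDS-PAGE, transferred to nitrocellulose, probed overnight with primary antibodies in PBS with 5% milk and 0.1% Tween 20, then peroxidase secondaries, with chemiluminescent detection.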

Homo sapiens [12] = species on record: Homo sapiens; test: Induction of apoptosis in human Mino cells assessed as reduction in MCL1 expression at 1.5 to 12.5 nM after 24 hrs by immunoblotting analysis; assay type: functional, cell-based; procedure, shortened: as §2
Homo sapiens [13] = species on record: Homo sapiens; test: Induction of apoptosis in human Mino cells assessed as induction of PARP1 cleavage at 1.5 to 12.5 nM after 24 hrs by immunoblotting analysis; assay type: functional, cell-based; procedure, shortened: as §2
Homo sapiens [14] = species on record: Homo sapiens; test: Induction of apoptosis in human Mino cells assessed as decrease in XIAP level at 1.5 to 12.5 nM after 24 hrs by immunoblotting analysis; assay type: functional, cell-based; procedure, shortened: as §2
Mus musculus [15] = test: Ex vivo antitumor activity against Maver1 xenografted NSG mouse assessed as effect on BCL-2 expression at 10 mg/kg, iv measured after 24 hrs by immunoblotting analysis; assay type: functional, organism-based; procedure, shortened: as §4
[16] = Antiproliferative activity against human HBL1 cells assessed as growth inhibition measured after 72 hrs by calcein AM dye-based fluorescence assay; assay type: functional, cell-based; details: HBL1, 72 h; procedure, shortened: as §1
[17] = molecular target: Cyclin-dependent kinase 9 (Homo sapiens) (UniProt P50750); test: Inhibition of CDK9 in human Mino cells assessed as decrease in phosphorylation of Rb at Ser 608 residue at 12.5 nM by immunoblotting analysis; assay type: cell-based; details: TDE = time-dependent effect
Sequence of Cyclin-dependent kinase 9 (Homo sapiens) (P50750 whole entry): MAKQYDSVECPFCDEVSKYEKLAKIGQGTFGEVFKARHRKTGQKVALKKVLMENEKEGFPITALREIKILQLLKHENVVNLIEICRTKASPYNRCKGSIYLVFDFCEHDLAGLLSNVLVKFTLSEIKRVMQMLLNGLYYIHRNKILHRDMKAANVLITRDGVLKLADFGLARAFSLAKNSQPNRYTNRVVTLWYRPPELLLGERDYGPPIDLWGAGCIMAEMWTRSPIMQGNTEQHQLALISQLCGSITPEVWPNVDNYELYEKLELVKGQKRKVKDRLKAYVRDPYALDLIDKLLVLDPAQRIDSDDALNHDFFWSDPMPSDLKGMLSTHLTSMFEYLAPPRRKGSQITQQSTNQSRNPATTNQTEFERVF
Procedure, shortened: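 MINO lymphoma cells exposed to 12.5 nM for up to 24 h (time course). Lysates separated by SDS-PAGE, transferred to nitrocellulose, probed overnight with specific primary antibodies diluted in PBS with 5% milk and 0.1% Tween 20, then peroxidase-conjugated secondaries; chemiluminescence imaged with a CCD camera.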

[18] = molecular target: T1, Serine/threonine-protein kinase Chk2; test: Inhibition of CHK2 (unknown origin)
[19] = Antiproliferative activity against human UPF7U cells assessed as growth inhibition measured after 72 hrs by calcein AM dye-based fluorescence assay; assay type: functional, cell-based; procedure, shortened: as §1
Raji = test: Antiproliferative activity against human Raji cells assessed as growth inhibition measured after 72 hrs by calcein AM dye-based fluorescence assay; assay type: functional, cell-based; procedure, shortened: as §1
Mus musculus [20] = test: Ex vivo antitumor activity against human UPF1H cells xenografted NSG mouse decrease in phosphorylation of Rb at 780 residue at 5 to 10 mg/kg, iv measured after 24 hrs by immunoblotting analysis; assay type: functional, organism-based; procedure, shortened: as §3
SUD4 = test: Antiproliferative activity against human SUDHL4 cells assessed as growth inhibition measured after 72 hrs by calcein AM dye-based fluorescence assay; assay type: functional, cell-based; details: SU-DHL-4, 72 h
THP-1 = test: Antiproliferative activity against human THP1 cells assessed as growth inhibition measured after 72 hrs by calcein AM dye-based fluorescence assay; assay type: functional, cell-based; details: THP-1, 72 h; procedure, shortened: as §1

With `CC(C)c1n[nH]c2c(NCc3ccc(-c4ccccn4)cc3)nc(SCCN)nc12` the IC50 [1] was 603 nM, the GI50 [2] was 41 nM and the Activity (Homo sapiens [3]) was “Active”. For the same compound, the Activity (Mus musculus [4]) was “Active”, the GI50 (HCT-116) was 21.6 nM and the IC50 (HCT-116) was 22 nM. For the same compound, the TGI (Homo sapiens [5]) was “Active”, the GI50 [6] was 23 nM and the GI50 (OCI-Ly7) was 14 nM. The IC50 (OCI-Ly7) was 14 nM, the Activity (Homo sapiens [7]) was “Active” and the GI50 (JeKo-1) was 14 nM. For the same compound, the IC50 (JeKo-1) was 14 nM, the GI50 (U2932) was 30 nM and the IC50 (U2932) was 30 nM. For the same compound, the Activity (Homo sapiens [8]) was “Active”, the Activity (Mus musculus [9]) was “Active” and the Activity [10] was 18%. For the same compound, the Activity (Mus musculus [11]) was “Active”, the Activity (Homo sapiens [12]) was “Active” and the Activity (Homo sapiens [13]) was “Active”. The Activity (Homo sapiens [14]) was “Active”, the Activity (Mus musculus [15]) was “inactive” and the GI50 [16] was 10 nM. For the same compound, the IC50 [16] was 10 nM, the inhibition [17] was “Tde” and the IC50 [18] was 525 nM. The GI50 [19] was 12 nM, the IC50 [19] was 12 nM and the GI50 (Raji) was 38 nM. The IC50 (Raji) was 38 nM, the Activity (Mus musculus [20]) was “Active” and the GI50 (SUD4) was 15 nM. The GI50 (THP-1) was 19 nM and the IC50 (THP-1) was 19 nM.
